# High-throughput results (PubChem BioAssay)
# RAD52 anneal inh = blocks human RAD52 DNA annealing; recombinant RAD52 DNA annealing, FRET fluorescence; actives 0.46% (n = 360,000); P43351; inhibition, % at 18.7 µM; AID 651710;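 active means every replicate showing at least 50% inhibition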
# Target sequence (P43351 whole entry, looked up): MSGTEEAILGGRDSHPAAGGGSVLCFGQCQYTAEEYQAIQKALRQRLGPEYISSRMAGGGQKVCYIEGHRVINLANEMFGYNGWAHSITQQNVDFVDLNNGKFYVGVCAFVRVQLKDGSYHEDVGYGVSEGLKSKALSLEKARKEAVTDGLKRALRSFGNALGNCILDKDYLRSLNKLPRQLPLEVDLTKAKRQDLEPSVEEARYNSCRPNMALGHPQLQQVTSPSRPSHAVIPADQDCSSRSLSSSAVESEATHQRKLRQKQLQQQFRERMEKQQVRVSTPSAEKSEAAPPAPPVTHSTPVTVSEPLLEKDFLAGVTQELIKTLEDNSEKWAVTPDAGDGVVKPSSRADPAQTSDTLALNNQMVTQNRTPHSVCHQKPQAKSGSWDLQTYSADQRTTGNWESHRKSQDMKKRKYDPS
# Ecoli rRNA inh = inhibits bacterial ribosomal RNA function over humanized ribosomes; E. coli WT GFP vs humanized-ribosome RFP mutants, fluorescence, 24 h; hits give low values; DMSO median 0, no signal -100; GFP signal change (wild-type ribosome), % (test concentration not listed); actives 1.6% (n = 350,000);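 active means significant combined selectivity score with lowered wild-type GFP, culture density cut under 30%, mutant RFP and density less affected; inactive means any of these conditions unmet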
# PglD DTNB = blocks C. jejuni PglD acetyltransferase activity; purified PglD enzyme, DTNB colorimetric CoA detection; inhibition, % at 12.5 µM; actives 0.098% (n = 360,000); in the data active means inhibition above about 16%, passing the limit was not always enough
# Cneo AK release = causes C. neoformans cell lysis; adenylate kinase release luminescence, 4 h; normalised: neutral wells 0, clomiphene wells 100; lysis activity, % at 15 µM; actives 0.2% (n = 360,000); AID 651654;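 active means mean lysis activity across replicates of at least 80%, whatever share of replicates individually reach that level; inactive means mean lysis activity below 80%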
#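 Material: C. neoformans cells | Amount: Yeast cell density of 5 × 10^6 cells/mL | Medium: Fresh YPD growth medium | Dosing: Single dose | Times: Static 4 h at 37 °C with compound, 1 h detection | Detection: AK luminescence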
# RAD54 branch = RAD54 (human) branch migration inhibition; Q92698; RAD54 Holliday junction branch migration, FAM/BHQ fluorescence; actives 0.14% (n = 360,000); inhibition, % at 10.4 µM;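 active means mean normalized replicate activity at least 40 and at least half of replicates scoring 40 or more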;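 further: inhibitors cause a drop in the FAM fluorescence signal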
# Numbers stand for hits; - = inactive; . = no result shown. A selection: hits, their analogues and other compounds. The true share with any hit is near 1.9%.
SMILES,RAD52 anneal inh,Ecoli rRNA inh,PglD DTNB,Cneo AK release,RAD54 branch
c1ccc(C2(N3CCCCC3)CCCCC2)cc1,-,-,-,-,-
Oc1ccc(/C=N/NP(=S)(c2ccccc2)c2ccccc2)cc1O,-,-21,-,-,-
CCOc1ccc(NC(=O)C2C3c4ccccc4C(c4ccccc43)C2C(=O)O)cc1 (stereo not given),-,-34,.,.,.
COc1ccc(-c2cc(=Nc3ccccc3)c3cc(C)ccc3o2)cc1,-,-,-,-,-
FC(F)(F)CN1C[C@@H]2N[C@H](C1)C2c1ccc(Br)cc1 (stereo not given in full),.,-,.,.,.
COc1c2c(cc3c1OCO3)CCN(C)C2,-,.,-,-,-
C[C@]12CCC3C(CC[C@H]4[C@@H](O)[C@H](O)CC[C@]34C)C1CCC2=O (stereo not given in full),-,-22,-,-,-
O=Cc1cn(Cc2cccc([N+](=O)[O-])c2)c2ccccc12,-,-21,.,.,.
CCCCCCC(=O)c1c(O)n(-c2ccc(OC)cc2)c(=O)[nH]c1=O (tested in a mixture with another compound),-,-20,.,.,.
CC(=O)OC1(C)CC(C)C(=O)C(C(O)CC2CC(=O)NC(=O)C2)C1 (stereo not given),-,.,-,98,-
O=Cc1cn(CCCOc2ccccc2)c2ccccc12,-,-49,.,.,.
O=C(c1ccc(N2CCCCC2)c([N+](=O)[O-])c1)N1CCC2(CC1)OCCO2,-,-,-,-,-
CCC1(O)CCC2C3CCC4=CC(=O)CCC4C3CCC21CC (stereo not given),-,-,-,-,-
CC1CCCN(c2ccc(C(=O)N3CCC4(CC3)OCCO4)cc2[N+](=O)[O-])C1 (stereo not given),-,-30,-,-,-
COc1ccc(-c2cc(=O)c3c(OC)c(OC)c(OC)cc3o2)cc1,-,-30,-,-,-
Cc1cccc(Cn2cc(C=O)c3ccccc32)c1,-,-,-,-,-
FC(F)(F)CN1C[C@@H]2C(c3ccc(Br)cc3)[C@H](C1)N2CC1CC1 (stereo not given in full),.,-,.,.,.
COc1ccccc1OCCCn1cc(C=O)c2ccccc21,-,-,-,-,-
COC(=O)[C@@H]1[C@@H](CO)[C@@H]2Cn3c(ccc(C4=CCCCC4)c3=O)[C@H]1N2Cc1ccccc1OC,-,-,.,.,.
Cc1nc(Cl)sc1C(=O)Nc1ccc2ccccc2c1,-,-31,.,.,.
O=C(Cc1cccnc1)N1CCCCN2[C@@H](CO)[C@H](c3ccc(C#CC4CC4)cc3)[C@@H]2C1,-,.,-,-,-
CC(C)NC(=O)N1C[C@@H]2N[C@H](C1)C2c1ccccc1 (stereo not given in full),.,-,.,.,.
C=CCN1[C@@H]2CN(C(=O)NC(C)C)C[C@H]1C2c1ccc(Br)cc1 (stereo not given in full),.,-,.,.,.
C[C@@H]1C[C@@H]([C@H](O)CC2CC(=O)NC(=O)C2)C(=O)[C@@H](C)C1,-,-,-,-,-
O=Cc1cn(Cc2ccccc2F)c2ccccc12,-,-25,.,.,.
SMILES,RAD52 anneal inh,Ecoli rRNA inh,PglD DTNB,Cneo AK release,RAD54 branch
Cc1nc(-c2cccc(CN(C)C(=O)Oc3ccc([N+](=O)[O-])cc3)c2)no1,-,-19,.,.,.
CCCCCCC(=O)c1c(O)n(-c2ccccc2OC)c(=O)[nH]c1=O (tested in a mixture with another compound),-,-,-,-,-
Cc1nn(Cc2ccccc2)c(C)c1C(=O)OCC(=O)Nc1cccc(S(N)(=O)=O)c1,-,-22,.,.,.
O=Cc1cn(Cc2c(F)cccc2Cl)c2ccccc12,-,-27,-,-,-
COc1cc2c(cc1O)C[C@H]1NCCc3cc4c(c-2c31)OCO4,89,-,-,-,-
COC(=O)[C@H]1[C@H](CO)[C@H]2Cn3c(ccc(-c4cccc(C(=O)N(C)C)c4)c3=O)[C@@H]1N2CC1CC1,-,-,.,.,.
S=C=Nc1cccc(C2(N3CCCCC3)CCCCC2)c1,84,.,-,-,-
C#CC1(O)C=CC2C3CCC4=CC(=O)CCC4C3CCC21CC (stereo not given),-,-20,-,-,-
C[C@]12CCC(=O)C=C1CC[C@@H]1C2CC[C@]2(C)C(=O)CCC12 (stereo not given in full),-,-38,-,-,-
COC(=O)[C@@H]1[C@@H](CO)[C@@H]2Cn3c(ccc(-c4ccccc4OC)c3=O)[C@H]1N2Cc1ccccc1,.,-,-,-,-
